# Results from ChEMBL document CHEMBL4699669, “Discovery of a Potent Adenine-Benzyltriazolo-Pleuromutilin Conjugate with Pronounced Antibacterial Activity against MRSA” (J Med Chem, 2020).
# How the values were obtained:
# [1] = test system: Staphylococcus aureus; assay: Antibacterial activity against methicilin-resistant Staphylococcus aureus USA300 FPR3757 incubated for 20 to 24 hrs by microbroth dilution assay; format: functional; details: time hrs 20-24
# How it was run: (§1)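 Broth microdilution per EUCAST in Mueller-Hinton broth. Inoculum 5.0·10^5 CFU/mL, prepared from overnight single-colony cultures at OD600 0.1 then diluted 100x. Final compound concentrations 0.015–16 µg/mL. Incubation at 37 °C for 20–24 h, protected from light. MIC is the lowest concentration with no visible growth. Each replicate uses three cultures; n = 2–3.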
# [2] = test system: Staphylococcus aureus; assay: Antibacterial activity against methicilin-resistant Staphylococcus aureus USA300 FPR3757 incubated for 20 hrs by microbroth dilution assay; format: functional
# How it was run: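 MBC determined from a completed MIC replicate (MRSA USA300 FPR3757, Mueller-Hinton, 5.0·10^5 CFU/mL). […] MBC is the lowest concentration giving a 99.9% reduction of the starting inoculum; n = 3.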
# [3] = test system: Caco-2; assay: Cytotoxicity against undifferentiated human Caco2 cells assessed as ATP level at 108 ug/ml incubated for 3 hrs by Cell-titer Glo assay; format: cell-based; details: caco-2, 3 h, dose 108 µg/ml
# How it was run: (§2)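 Cells rinsed of growth medium, then exposed 3 h at 37 °C, 220 rpm, light-protected, to compound in HBSS with 10 mM HEPES, pH 7.4 (final DMSO <1% at top concentrations). Plates equilibrated 10 min at rt, CellTiter-Glo 2.0 added, mixed 2 min, signal stabilized 10 min. Luminescence (ATP) normalized to HBSS-only control cells. Mean ± SD of 3 wells, one passage.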
# [4] = test system: Staphylococcus epidermidis; assay: Antibacterial activity against methicilin-resistant Staphylococcus epidermis 933010 incubated for 20 to 24 hrs by microbroth dilution assay; format: functional; details: time hrs 20-24; how it was run: as §1
# [5] = test system: Staphylococcus aureus; assay: Antibacterial activity against methicilin-resistant Staphylococcus aureus 4828 incubated for 20 to 24 hrs by microbroth dilution assay; format: functional; details: time hrs 20-24; how it was run: as §1
# [6] = test system: Staphylococcus aureus; assay: Antibacterial activity against methicilin-resistant Staphylococcus aureus 52518 incubated for 20 to 24 hrs by microbroth dilution assay; format: functional; details: time hrs 20-24; how it was run: as §1
# [7] = Cytotoxicity against MDCK1 assessed as cell viability at 108 ug/ml incubated for 3 hrs by Cell-titer Glo assay; design: species or system Canis lupus familiaris; details: dog, mdck1, 3 h, dose 108 µg/ml; how it was run: as §2
# [8] = test system: Staphylococcus aureus; assay: Antibacterial activity against methicilin-resistant Staphylococcus aureus 55508 incubated for 20 to 24 hrs by microbroth dilution assay; format: functional; details: time hrs 20-24; how it was run: as §1
# [9] = test system: HEK293; assay: Cytotoxicity against HEK293 cells expressing OAT3 assessed as cell viability at 108 ug/ml incubated for 3 hrs by Cell-titer Glo assay; format: ADME, cell-based; details: human, hek293, 3 h, dose 108 µg/ml; how it was run: as §2
# [10] = test system: Caco-2; assay: Cytotoxicity against human Caco2 cells assessed as cell viability at 108 ug/ml incubated for 3 hrs by MTT assay; format: cell-based; details: caco-2, 3 h, dose 108 µg/ml
# How it was run: (§3)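 Undifferentiated Caco-2 cells, medium aspirated, treated 3 h at 37 °C, 220 rpm with compound in HEPES-buffered HBSS (HBSS alone as negative control, SDS as positive control). MTT then added (final 0.5 mg mL⁻¹) for 2 h more. Formazan dissolved overnight at 4 °C in 10 mM HCl/50% isobutanol/10% SDS. Mean ± SD of 3 wells, one passage.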
# [11] = test system: PC-3; assay: Cytotoxicity against human PC3 cells assessed as cell viability at 108 ug/ml incubated for 3 hrs by Cell-titer Glo assay; format: cell-based; details: pc-3, 3 h, dose 108 µg/ml; how it was run: as §2
# [12] = test system: Caco-2; assay: Cytotoxicity against differentiated human Caco2 cells assessed as increase in ATP level at 108 ug/ml incubated for 3 hrs by Cell-titer Glo assay; format: cell-based; details: caco-2, 3 h, dose 108 µg/ml; how it was run: as §2
# [13] = test system: Caco-2; assay: Cytotoxicity against human Caco2 cells assessed as cell viability at 33 ug/ml incubated for 3 hrs by MTT assay; format: cell-based; details: caco-2, 3 h, dose 33 µg/ml; how it was run: as §3
# [14] = test system: Caco-2; assay: Cytotoxicity against differentiated human Caco2 cells assessed as ATP level at 33 ug/ml incubated for 3 hrs by Cell-titer Glo assay; format: cell-based; details: caco-2, 3 h, dose 33 µg/ml; how it was run: as §2
# [15] = test system: Caco-2; assay: Cytotoxicity against differentiated human Caco2 cells assessed as increase in ATP level at 33 ug/ml incubated for 3 hrs by Cell-titer Glo assay; format: cell-based; details: caco-2, 3 h, dose 33 µg/ml; how it was run: as §2
# [16] = test system: Caco-2; assay: Cytotoxicity against differentiated human Caco2 cells assessed as increase in ATP level at 100 ug/ml incubated for 3 hrs by Cell-titer Glo assay; format: cell-based; details: caco-2, 3 h, dose 100 µg/ml; how it was run: as §2
# [17] = test system: Caco-2; assay: Cytotoxicity against undifferentiated human Caco2 cells assessed as ATP level at 100 ug/ml incubated for 3 hrs by Cell-titer Glo assay; format: cell-based; details: caco-2, 3 h, dose 100 µg/ml; how it was run: as §2
# [18] = Cytotoxicity against human PC3 cells assessed as decrease in ATP level at 100 ug/ml incubated for 3 hrs by Cell-titer Glo assay relative to control; format: cell-based, PC-3; details: at 100 µg/mL, read-out: INH; how it was run: as §2
# [19] = test system: Caco-2; assay: Cytotoxicity against human Caco2 cells assessed as cell viability at 100 ug/ml incubated for 3 hrs by MTT assay; format: cell-based; details: caco-2, 3 h, dose 100 µg/ml; how it was run: as §3
structure (smiles),measurement,setting,value
C=C[C@]1(C)C[C@@H](OC(=O)Cn2cc(-c3cccc(Cn4cnc5c(N(CC)CC)ncnc54)c3)nn2)[C@]2(C)[C@H](C)CC[C@]3(CCC(=O)[C@H]32)[C@@H](C)[C@@H]1O,MIC,[1],1 µg/mL
C=C[C@]1(C)C[C@@H](OC(=O)Cn2cc(-c3ccc(Cn4cnc5c(NCCN)ncnc54)cc3)nn2)[C@]2(C)[C@H](C)CC[C@]3(CCC(=O)[C@H]32)[C@@H](C)[C@@H]1O,MIC,[1],0.5 µg/mL
C=C[C@]1(C)C[C@@H](OC(=O)Cn2cc(-c3ccccc3Cn3cnc4c(N(CC)CC)ncnc43)nn2)[C@]2(C)[C@H](C)CC[C@]3(CCC(=O)[C@H]32)[C@@H](C)[C@@H]1O,MIC,[1],1 µg/mL
C=C[C@]1(C)C[C@@H](OC(=O)Cn2cc(-c3ccc(Cn4cnc5c(N)ncnc54)cc3)nn2)[C@]2(C)[C@H](C)CC[C@]3(CCC(=O)[C@H]32)[C@@H](C)[C@@H]1O,MBC,[2],0.12 µg/mL
same,Activity,[3],Non-Toxic
same,MIC,[4],0.25 µg/mL
same,MIC,[5],0.06 µg/mL
same,MIC,[1],0.03 µg/mL
same,MIC,[6],0.03 µg/mL
same,Activity,[7],Non-Toxic
same,MIC,[8],0.06 µg/mL
same,Activity,[9],Non-Toxic
same,Activity,[10],Non-Toxic
same,Activity,[11],Non-Toxic
same,Activity,[12],Toxic
C=C[C@]1(C)C[C@@H](OC(=O)Cn2cc(-c3cccc(Cn4cc(C)c(=O)[nH]c4=O)c3)nn2)[C@]2(C)[C@H](C)CC[C@]3(CCC(=O)[C@H]32)[C@@H](C)[C@@H]1O,MIC,[1],1 µg/mL
C=C[C@]1(C)C[C@@H](OC(=O)Cn2cc(-c3ccc(Cn4cnc5c(N(CC)CC)ncnc54)cc3)nn2)[C@]2(C)[C@H](C)CC[C@]3(CCC(=O)[C@H]32)[C@@H](C)[C@@H]1O,MIC,[1],0.25 µg/mL
C=C[C@]1(C)C[C@@H](OC(=O)Cn2cc(-c3ccc(Cn4cc(C)c(=O)[nH]c4=O)cc3)nn2)[C@]2(C)[C@H](C)CC[C@]3(CCC(=O)[C@H]32)[C@@H](C)[C@@H]1O,MIC,[1],0.13 µg/mL
C=C[C@]1(C)C[C@@H](OC(=O)Cn2cc(-c3cccc(Cn4cnc5c(N)ncnc54)c3)nn2)[C@]2(C)[C@H](C)CC[C@]3(CCC(=O)[C@H]32)[C@@H](C)[C@@H]1O,MIC,[1],0.25 µg/mL
C=C[C@]1(C)C[C@@H](OC(=O)Cn2cc(-c3ccccc3Cn3cc(C)c(=O)[nH]c3=O)nn2)[C@]2(C)[C@H](C)CC[C@]3(CCC(=O)[C@H]32)[C@@H](C)[C@@H]1O,MIC,[1],1 µg/mL
C=C[C@]1(C)C[C@@H](OC(=O)Cn2cc(-c3ccccc3Cn3cnc4c(N(CC)CC)nc(N)nc43)nn2)[C@]2(C)[C@H](C)CC[C@]3(CCC(=O)[C@H]32)[C@@H](C)[C@@H]1O,MIC,[1],0.5 µg/mL
C=C[C@]1(C)C[C@@H](OC(=O)Cn2cc(-c3ccccc3Cn3cnc4c(N)ncnc43)nn2)[C@]2(C)[C@H](C)CC[C@]3(CCC(=O)[C@H]32)[C@@H](C)[C@@H]1O,MIC,[1],0.5 µg/mL
C=C[C@]1(C)C[C@@H](OC(=O)Cn2cc(-c3ccc(CN4C(=O)c5ccccc5C4=O)cc3)nn2)[C@]2(C)[C@H](C)CC[C@]3(CCC(=O)[C@H]32)[C@@H](C)[C@@H]1O,MIC,[1],0.25 µg/mL
C=C[C@]1(C)C[C@@H](OC(=O)Cn2cc(-c3cccc(Cn4cnc5c(N6CCN(C)CC6)ncnc54)c3)nn2)[C@]2(C)[C@H](C)CC[C@]3(CCC(=O)[C@H]32)[C@@H](C)[C@@H]1O,MIC,[1],0.5 µg/mL
C=C[C@]1(C)C[C@@H](OC(=O)Cn2cc(-c3cccc(Cc4ccc(N(CC)CC)cc4)c3)nn2)[C@]2(C)[C@H](C)CC[C@]3(CCC(=O)[C@H]32)[C@@H](C)[C@@H]1O,MIC,[1],8 µg/mL
C=C[C@]1(C)C[C@@H](OC(=O)Cn2cc(-c3ccc(Cn4cnc5c(NC(=N)N)ncnc54)cc3)nn2)[C@]2(C)[C@H](C)CC[C@]3(CCC(=O)[C@H]32)[C@@H](C)[C@@H]1O,MIC,[1],0.5 µg/mL
C=C[C@]1(C)C[C@@H](OC(=O)Cn2cc(-c3cccc(Cn4cnc5c(N(CC)CC)nc(N)nc54)c3)nn2)[C@]2(C)[C@H](C)CC[C@]3(CCC(=O)[C@H]32)[C@@H](C)[C@@H]1O,MIC,[1],0.5 µg/mL
C=C[C@]1(C)C[C@@H](OC(=O)CS[C@@H]2C[C@H]3CC[C@@H](C2)N3C)[C@]2(C)[C@H](C)CC[C@]3(CCC(=O)[C@H]32)[C@@H](C)[C@@H]1O [RETAPAMULIN],MBC,[2],> 2 µg/mL
same,Activity,[13],Non-Toxic
same,MIC,[4],0.5 µg/mL
same,Activity,[14],Non-Toxic
same,Activity,[15],Toxic
same,MIC,[5],0.25 µg/mL
same,MIC,[1],0.25 µg/mL
same,MIC,[6],0.12 µg/mL
same,MIC,[8],0.25 µg/mL
C=C[C@]1(C)C[C@@H](OC(=O)CSC(C)(C)CNC(=O)[C@H](N)C(C)C)[C@]2(C)[C@H](C)CC[C@]3(CCC(=O)[C@H]32)[C@@H](C)[C@@H]1O [VALNEMULIN],MBC,[2],0.12 µg/mL
same,MIC,[4],0.25 µg/mL
same,Activity,[16],Toxic
same,Activity,[17],Non-Toxic
same,MIC,[5],0.06 µg/mL
same,MIC,[1],0.06 µg/mL
same,MIC,[6],0.06 µg/mL
same,MIC,[8],0.12 µg/mL
same,"cytotoxicity at 3 h, 100 ug/ml",[18],22%
same,Activity,[19],Non-Toxic
